ChEMBL document CHEMBL3124806, “Imidazopyridine-fused [1,3]-diazepinones: synthesis and antiproliferative activity” (Eur J Med Chem, 2014)

Tests used:
Format in all cases: functional
BT-549 = experiment: Cytotoxicity against human BT549 cells assessed as cell growth at 10 uM after 48 hrs by SRB assay relative to untreated control; details: BT-549, 48 h, read-out: Activity
Summary of the method: (§1)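 NCI-60 panel screen at a single concentration of 10 μM with 48 h incubation. Cell density measured by sulforhodamine B protein-binding dye and read spectrophotometrically. Growth expressed as percent of untreated control cells.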

DU-145 = experiment: Cytotoxicity against human DU145 cells assessed as cell growth at 10 uM after 48 hrs by SRB assay relative to untreated control; details: DU-145, 48 h, read-out: Activity; summary of the method: as §1
PC-3 = experiment: Cytotoxicity against human PC3 cells assessed as cell growth at 10 uM after 48 hrs by SRB assay relative to untreated control; details: PC-3, 48 h, read-out: Activity
Summary of the method: (§2)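 NCI-60 one-dose screen: each agent added at 10 µM, cultures incubated 48 h. Endpoint by sulforhodamine B protein-binding dye read spectrophotometrically; growth expressed as percent of untreated control cells.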

[1] = Cytotoxicity against human UO31 cells assessed as cell growth at 10 uM after 48 hrs by SRB assay relative to untreated control; details: UO-31, 48 h, read-out: Activity
Summary of the method: (§3)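 NCI-60 single-dose screen. Compounds were added to the cultures at 10 μM and incubated for 48 h. The end point was sulforhodamine B protein staining read spectrophotometrically. Growth is reported as percent of untreated control cells.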

SN12C = experiment: Cytotoxicity against human SN12C cells assessed as cell growth at 10 uM after 48 hrs by SRB assay relative to untreated control; details: read-out: Activity; summary of the method: as §3
RXF 393 = experiment: Cytotoxicity against human RXF393 cells assessed as cell growth at 10 uM after 48 hrs by SRB assay relative to untreated control; details: RXF 393, 48 h, read-out: Activity; summary of the method: as §2
A498 = experiment: Cytotoxicity against human A498 cells assessed as cell growth at 10 uM after 48 hrs by SRB assay relative to untreated control; details: A498, 48 h, read-out: Activity; summary of the method: as §1
786-0 = experiment: Cytotoxicity against human […] cells assessed as cell growth at 10 uM after 48 hrs by SRB assay relative to untreated control; details: 786-0, 48 h, read-out: Activity; summary of the method: as §1
[2] = Cytotoxicity against human NCI-ADR-RES cells assessed as cell growth at 10 uM after 48 hrs by SRB assay relative to untreated control; details: read-out: Activity; summary of the method: as §2
[3] = Cytotoxicity against human OVCAR5 cells assessed as cell growth at 10 uM after 48 hrs by SRB assay relative to untreated control; details: OVCAR-5, 48 h, read-out: Activity; summary of the method: as §2
[4] = Cytotoxicity against human OVCAR4 cells assessed as cell growth at 10 uM after 48 hrs by SRB assay relative to untreated control; details: OVCAR-4, 48 h, read-out: Activity; summary of the method: as §2
OVCAR-3 = experiment: Cytotoxicity against human OVCAR3 cells assessed as cell growth at 10 uM after 48 hrs by SRB assay relative to untreated control; details: OVCAR-3, 48 h, read-out: Activity; summary of the method: as §2
[5] = Cytotoxicity against human UACC257 cells assessed as cell growth at 10 uM after 48 hrs by SRB assay relative to untreated control; details: UACC-257, 48 h, read-out: Activity; summary of the method: as §3
SK-MEL-28 = experiment: Cytotoxicity against human SK-MEL-28 cells assessed as cell growth at 10 uM after 48 hrs by SRB assay relative to untreated control; details: SK-MEL-28, 48 h, read-out: Activity; summary of the method: as §3
MDA-MB-435 = experiment: Cytotoxicity against human MDA-MB-435 cells assessed as cell growth at 10 uM after 48 hrs by SRB assay relative to untreated control; details: MDA-MB-435, 48 h, read-out: Activity; summary of the method: as §2
M14 = experiment: Cytotoxicity against human M14 cells assessed as cell growth at 10 uM after 48 hrs by SRB assay relative to untreated control; details: M14, 48 h, read-out: Activity; summary of the method: as §1
Malme-3M = experiment: Cytotoxicity against human MALME-3M cells assessed as cell growth at 10 uM after 48 hrs by SRB assay relative to untreated control; details: read-out: Activity; summary of the method: as §1
LOX IMVI = experiment: Cytotoxicity against human LOXIMVI cells assessed as cell growth at 10 uM after 48 hrs by SRB assay relative to untreated control; details: read-out: Activity; summary of the method: as §1
U-251 = experiment: Cytotoxicity against human U251 cells assessed as cell growth at 10 uM after 48 hrs by SRB assay relative to untreated control; details: U-251, 48 h, read-out: Activity; summary of the method: as §3
SF-295 = experiment: Cytotoxicity against human SF295 cells assessed as cell growth at 10 uM after 48 hrs by SRB assay relative to untreated control; details: SF-295, 48 h, read-out: Activity; summary of the method: as §2
SF-268 = experiment: Cytotoxicity against human SF268 cells assessed as cell growth at 10 uM after 48 hrs by SRB assay relative to untreated control; details: SF-268, 48 h, read-out: Activity; summary of the method: as §2
SW-620 = experiment: Cytotoxicity against human SW620 cells assessed as cell growth at 10 uM after 48 hrs by SRB assay relative to untreated control; details: SW-620, 48 h, read-out: Activity; summary of the method: as §3
KM12 = experiment: Cytotoxicity against human KM12 cells assessed as cell growth at 10 uM after 48 hrs by SRB assay relative to untreated control; details: KM12, 48 h, read-out: Activity; summary of the method: as §1
HCT-15 = experiment: Cytotoxicity against human HCT15 cells assessed as cell growth at 10 uM after 48 hrs by SRB assay relative to untreated control; details: HCT-15, 48 h, read-out: Activity; summary of the method: as §1
HCC 2998 = experiment: Cytotoxicity against human HCC2998 cells assessed as cell growth at 10 uM after 48 hrs by SRB assay relative to untreated control; details: HCC 2998, 48 h, read-out: Activity; summary of the method: as §1
NCI-H522 = experiment: Cytotoxicity against human NCI-H522 cells assessed as cell growth at 10 uM after 48 hrs by SRB assay relative to untreated control; details: NCI-H522, 48 h, read-out: Activity; summary of the method: as §2
NCI-H460 = experiment: Cytotoxicity against human NCI-H460 cells assessed as cell growth at 10 uM after 48 hrs by SRB assay relative to untreated control; details: NCI-H460, 48 h, read-out: Activity; summary of the method: as §2
NCI-H226 = experiment: Cytotoxicity against human NCI-H226 cells assessed as cell growth at 10 uM after 48 hrs by SRB assay relative to untreated control; details: NCI-H226, 48 h, read-out: Activity; summary of the method: as §2
HOP-92 = experiment: Cytotoxicity against human HOP92 cells assessed as cell growth at 10 uM after 48 hrs by SRB assay relative to untreated control; details: HOP-92, 48 h, read-out: Activity; summary of the method: as §1
HOP-62 = experiment: Cytotoxicity against human HOP62 cells assessed as cell growth at 10 uM after 48 hrs by SRB assay relative to untreated control; details: HOP-62, 48 h, read-out: Activity; summary of the method: as §1
SR = experiment: Cytotoxicity against human SR cells assessed as cell growth at 10 uM after 48 hrs by SRB assay relative to untreated control; details: read-out: Activity; summary of the method: as §3
K562 = experiment: Cytotoxicity against human K562 cells assessed as cell growth at 10 uM after 48 hrs by SRB assay relative to untreated control; details: K562, 48 h, read-out: Activity; summary of the method: as §1

| SMILES | growth at 10 µM (BT-549) [%] | growth at 10 µM (DU-145) [%] | growth at 10 µM (PC-3) [%] | growth at 10 µM [1] [%] | growth at 10 µM (SN12C) [%] | growth at 10 µM (RXF 393) [%] | growth at 10 µM (A498) [%] | growth at 10 µM (786-0) [%] | growth at 10 µM [2] [%] | growth at 10 µM [3] [%] | growth at 10 µM [4] [%] | growth at 10 µM (OVCAR-3) [%] | growth at 10 µM [5] [%] | growth at 10 µM (SK-MEL-28) [%] | growth at 10 µM (MDA-MB-435) [%] | growth at 10 µM (M14) [%] | growth at 10 µM (Malme-3M) [%] | growth at 10 µM (LOX IMVI) [%] | growth at 10 µM (U-251) [%] | growth at 10 µM (SF-295) [%] | also measured |
| --- | --- | --- | --- | --- | --- | --- | --- | --- | --- | --- | --- | --- | --- | --- | --- | --- | --- | --- | --- | --- | --- |
| COc1ccc(C2=Nc3nc4ccccn4c3C(=O)[C@H](Cc3ccccc3)N2)cc1 | 85.3 | 111 | 91.8 | 83.5 | 113 | 107 | 112 | 101 | 89.2 | 107 | 112 | 110 | 92.3 | 98.1 | 51.4 | 98.3 | 97.6 | 95.2 | 95.3 | 92.5 | growth at 10 µM (SF-268): 105%; growth at 10 µM (SW-620): 100%; growth at 10 µM (KM12): 99.9%; growth at 10 µM (HCT-15): 101%; growth at 10 µM (HCC 2998): 96.4%; growth at 10 µM (NCI-H522): 94.7%; growth at 10 µM (NCI-H460): 104%; growth at 10 µM (NCI-H226): 98.6%; growth at 10 µM (HOP-92): 95.6%; growth at 10 µM (HOP-62): 88.2%; growth at 10 µM (SR): 105%; growth at 10 µM (K562): 86% |
| COc1ccc(C2=Nc3nc4ccccn4c3C(=O)[C@H](C)N2)cc1 | 85.7 | 113 | 87.3 | 55.6 | 97.7 | 121 | 105 | 98.5 | 96.5 | 101 | 98.4 | 98.3 | 96.1 | 105 | 90.2 | 95.4 | 94.3 | 87.6 | 98.5 | 98.2 | growth at 10 µM (SF-268): 104%; growth at 10 µM (SW-620): 106%; growth at 10 µM (KM12): 102%; growth at 10 µM (HCT-15): 85.2%; growth at 10 µM (HCC 2998): 97.8%; growth at 10 µM (NCI-H522): 87.4%; growth at 10 µM (NCI-H460): 105%; growth at 10 µM (NCI-H226): 86.9%; growth at 10 µM (HOP-92): 72.5%; growth at 10 µM (HOP-62): 80.4%; growth at 10 µM (SR): 80.4%; growth at 10 µM (K562): 86.8% |
| Cc1ccccc1C1=Nc2nc3ccccn3c2C(=O)[C@H](Cc2ccccc2)N1 | 96.9 | 113 | 89.4 | 80.6 | 107 | 105 | 98.2 | 101 | 95.4 | 101 | 98.7 | 108 | 87.3 | 113 | 98.8 | 102 | 109 | 91.7 | 100 | 96.5 | growth at 10 µM (SF-268): 104%; growth at 10 µM (SW-620): 103%; growth at 10 µM (KM12): 108%; growth at 10 µM (HCT-15): 100%; growth at 10 µM (HCC 2998): 99.9%; growth at 10 µM (NCI-H522): 121%; growth at 10 µM (NCI-H460): 103%; growth at 10 µM (NCI-H226): 99%; growth at 10 µM (HOP-92): 90.5%; growth at 10 µM (HOP-62): 93.4%; growth at 10 µM (SR): 122%; growth at 10 µM (K562): 113% |
